Values belong to the molecule of their own block, whether it stands above or below them. Active and inactive are the calls of the source. The rule behind the calls is not given here.
Legend:
Histamine H3 receptor [1] = target: Histamine H3 receptor (Homo sapiens, UniProt Q9Y5N1); assay: Displacement of [3H]-Nalpha-Methylhistamine from recombinant human histamine H3 receptor expressed in HEK293 cells after 1 hr by liquid scintillation counting analysis; assay type: cell-based
Homo sapiens = species on record: Homo sapiens; assay: Selectivity ratio of Ki for recombinant human histamine H4 receptor expressed in CHO cell membranes to Ki for recombinant human histamine H3 receptor expressed in HEK293 cells; assay type: cell-based
[2] = target: Histamine H3 receptor (Rattus norvegicus) (UniProt Q9QYN8); assay: Antagonist activity at rat histamine H3 receptor assessed as reduction in histamine level in rat cortex at 3 mg/kg, sc administered for 5 consecutive days measured at 24 hrs post last dose by RIA or ELISA method; assay type: organism-based
How it was run: (§1)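 Male rats aged 9-10 weeks (Wistar or Lewis, n = 8) received 3 mg kg⁻¹ per day s.c. for 5 days. Saline-dosed and ciproxifan-dosed groups were included. Rats were killed 24 h after the last injection. The cerebral cortex was dissected, frozen in liquid nitrogen, stored at -80 °C and homogenized in 3 volumes of water. Dopamine, noradrenaline and serotonin were measured by RIA; histamine by ELISA.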

[3] = target: Histamine H3 receptor (Rattus norvegicus) (UniProt Q9QYN8); assay: Antagonist activity at rat histamine H3 receptor assessed as reduction in noradrenaline level in rat cortex at 3 mg/kg, sc administered for 5 consecutive days measured at 24 hrs post last dose by RIA or ELISA method; assay type: organism-based; how it was run: as §1
[4] = target: Histamine H3 receptor (Rattus norvegicus) (UniProt Q9QYN8); assay: Antagonist activity at rat histamine H3 receptor assessed as reduction in dopamine level in rat cortex at 3 mg/kg, sc administered for 5 consecutive days measured at 24 hrs post last dose by RIA or ELISA method; assay type: organism-based; how it was run: as §1
[5] = target: Histamine H3 receptor (Rattus norvegicus) (UniProt Q9QYN8); assay: Antagonist activity at rat histamine H3 receptor assessed as reduction in serotonin level in rat cortex at 3 mg/kg, sc administered for 5 consecutive days measured at 24 hrs post last dose by RIA or ELISA method; assay type: organism-based; how it was run: as §1
Rattus norvegicus [6] = assay: Effect on cerebral MAO activity in rat at 3 mg/kg, sc administered for 5 consecutive days measured at 24 hrs post last dose by radioisotopic assay; assay type: functional, organism-based
How it was run: (§2)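 Cortex from rats given 3 mg kg⁻¹ per day s.c. for 5 days (n = 8) was taken 24 h after the last dose and homogenized in water. HNMT, MAO-A and MAO-B were measured radioisotopically. MAO-A used 5-[2-14C]hydroxytryptamine as substrate; MAO-B used β-[ethyl-1-¹⁴C]phenylethylamine. Clorgyline and deprenyl (final 10^-9 M) were used as inhibitors. Protein was measured by the Lowry method.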

Rattus norvegicus [7] = assay: Effect on cerebral HNMT activity in rat at 3 mg/kg, sc administered for 5 consecutive days measured at 24 hrs post last dose by radioisotopic assay; assay type: functional, organism-based; how it was run: as §2
Rattus norvegicus [8] = assay: Reduction in food consumption in Lewis rat at 3 mg/kg, sc administered daily for 5 days relative to control
Histamine H4 receptor = Histamine H4 receptor (Homo sapiens, UniProt Q9H3N8); assay: Displacement of [3H]histamine from human recombinant histamine H4 receptor expressed in CHO cell membranes after 1 hrs by liquid scintillation counting analysis
Histamine H3 receptor [9] = target: Histamine H3 receptor (Rattus norvegicus, UniProt Q9QYN8); assay: Displacement of [3H]-Nalpha-Methylhistamine from rat histamine H3 receptor expressed in HEK293T cell membranes after 120 mins by liquid scintillation counting analysis
Histamine H1 receptor [10] = target: T1, Histamine H1 receptor (Cavia porcellus, UniProt P31389); assay: Antagonist activity at histamine H1 receptor in guinea pig ileum preincubated for 10 mins followed by histamine addition during 30 mins equilibration period with washing every 10 mins; conditions: read-out: pA2 (converted)
Histamine H3 receptor [11] = target: T2, Histamine H3 receptor (Cavia porcellus, UniProt Q9JI35); assay: Antagonist activity at histamine H3 receptor in guinea pig jejunum assessed as effect on […] inhibition of electrically evoked contraction treated 20 mins after […]; assay type: tissue-based; conditions: read-out: pA2 (converted)
How it was run: (§3)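 Guinea pig jejunum segments (2 cm) were electrically stimulated between platinum electrodes in Krebs buffer gassed with 95% O2/5% CO2 at 37 °C, with isotonic recording under 1.0 g tension. […] After 20 min, cumulative half-log (R)-α-methylhistamine concentration-response curves were recorded until the response stopped changing.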

Histamine H1 receptor [12] = target: T1, Histamine H1 receptor; assay: (§4) Antagonist activity at histamine H1 receptor in guinea pig ileum preincubated for 10 mins followed by histamine addition during 30 mins equilibration period with washing every 10 mins; assay type: tissue-based; conditions: read-out: pA2 (converted)
[13] = target: Histamine H1 receptor (Cavia porcellus) (UniProt P31389); assay: as §4; assay type: tissue-based
Histamine H3 receptor [14] = target: T2, Histamine H3 receptor; assay: Antagonist activity at histamine H3 receptor in guinea pig jejunum assessed as effect on […] inhibition of electrically evoked contraction treated 20 mins after […] and measured after 1 hr equilibration followed by compound wash out every 10 mins; assay type: tissue-based; conditions: read-out: pA2 (converted); how it was run: as §3
Rattus norvegicus [15] = assay: Reduction in pellet consumption in Wistar rat at 3 mg/kg, sc administered daily for 5 days relative to control; assay type: functional; design: scale not given: the % may be the effect or the level left
How it was run: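 Male rats aged 9-10 weeks were housed singly in metabolic cages with free access to feed and water. Wistar rats were used for one compound and Lewis rats for the others. After 1 day of adaptation, baseline intake was averaged over 3 days. Dosing was 3 mg kg⁻¹ per day s.c. for 5 days (n = 8), with saline controls (0.2 ml per day). Intake was recorded each morning as g feed per 100 g body mass.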

T2 sequence (Q9JI35 whole entry): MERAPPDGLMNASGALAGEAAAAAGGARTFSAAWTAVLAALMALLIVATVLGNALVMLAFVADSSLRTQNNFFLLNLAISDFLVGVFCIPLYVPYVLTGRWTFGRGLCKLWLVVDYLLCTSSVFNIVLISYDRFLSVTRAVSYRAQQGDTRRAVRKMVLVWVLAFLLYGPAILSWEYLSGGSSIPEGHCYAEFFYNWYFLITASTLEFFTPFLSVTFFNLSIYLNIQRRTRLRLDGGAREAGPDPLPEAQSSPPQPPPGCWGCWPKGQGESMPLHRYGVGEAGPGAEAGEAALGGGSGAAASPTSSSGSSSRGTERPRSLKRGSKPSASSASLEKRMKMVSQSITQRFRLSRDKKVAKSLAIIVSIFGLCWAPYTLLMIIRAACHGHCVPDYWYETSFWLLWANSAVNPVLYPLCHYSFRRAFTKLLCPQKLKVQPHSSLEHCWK
Histamine H3 receptor (Homo sapiens, UniProt Q9Y5N1), sequence (Q9Y5N1 whole entry): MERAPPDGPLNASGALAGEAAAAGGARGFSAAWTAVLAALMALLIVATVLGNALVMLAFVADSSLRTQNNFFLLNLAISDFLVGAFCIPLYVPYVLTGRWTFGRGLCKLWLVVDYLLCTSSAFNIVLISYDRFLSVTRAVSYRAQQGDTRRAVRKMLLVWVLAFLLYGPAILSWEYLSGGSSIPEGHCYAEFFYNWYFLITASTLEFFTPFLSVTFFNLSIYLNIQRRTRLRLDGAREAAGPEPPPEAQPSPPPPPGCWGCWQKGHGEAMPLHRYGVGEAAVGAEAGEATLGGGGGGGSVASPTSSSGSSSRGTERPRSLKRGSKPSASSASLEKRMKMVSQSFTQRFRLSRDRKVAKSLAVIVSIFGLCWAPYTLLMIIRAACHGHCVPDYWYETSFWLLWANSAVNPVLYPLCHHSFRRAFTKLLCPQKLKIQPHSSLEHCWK
T1 sequence (P31389 whole entry): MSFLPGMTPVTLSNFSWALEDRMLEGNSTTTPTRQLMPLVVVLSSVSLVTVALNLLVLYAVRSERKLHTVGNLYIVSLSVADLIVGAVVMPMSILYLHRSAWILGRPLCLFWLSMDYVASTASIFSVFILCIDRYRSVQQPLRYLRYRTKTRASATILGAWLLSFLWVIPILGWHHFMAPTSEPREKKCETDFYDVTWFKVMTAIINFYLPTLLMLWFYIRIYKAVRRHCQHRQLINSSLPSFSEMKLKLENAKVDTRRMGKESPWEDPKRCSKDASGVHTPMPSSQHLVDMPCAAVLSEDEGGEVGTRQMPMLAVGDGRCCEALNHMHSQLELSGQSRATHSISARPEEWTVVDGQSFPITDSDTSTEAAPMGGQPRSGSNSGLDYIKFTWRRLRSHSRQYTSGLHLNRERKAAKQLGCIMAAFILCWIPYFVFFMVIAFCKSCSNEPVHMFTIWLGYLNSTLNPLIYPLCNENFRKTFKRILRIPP
Histamine H3 receptor (Rattus norvegicus, UniProt Q9QYN8), sequence (Q9QYN8 whole entry): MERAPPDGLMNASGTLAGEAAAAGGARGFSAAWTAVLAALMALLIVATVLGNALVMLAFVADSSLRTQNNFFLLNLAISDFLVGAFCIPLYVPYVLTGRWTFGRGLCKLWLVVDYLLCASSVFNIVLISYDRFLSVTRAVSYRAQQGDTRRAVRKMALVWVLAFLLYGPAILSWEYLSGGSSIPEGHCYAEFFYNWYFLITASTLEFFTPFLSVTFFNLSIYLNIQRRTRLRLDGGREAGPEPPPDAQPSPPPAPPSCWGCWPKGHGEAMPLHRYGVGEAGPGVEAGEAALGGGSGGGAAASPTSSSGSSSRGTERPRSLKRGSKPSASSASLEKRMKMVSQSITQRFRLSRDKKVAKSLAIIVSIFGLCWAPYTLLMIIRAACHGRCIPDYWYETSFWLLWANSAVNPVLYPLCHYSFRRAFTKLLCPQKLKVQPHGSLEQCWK
Histamine H3 receptor (Rattus norvegicus), sequence (Q9QYN8 whole entry): as above
Histamine H1 receptor (Cavia porcellus), sequence (P31389 whole entry): as the sequence (P31389 whole entry) above

SMILES: N=C(N)N(CCCCN1CCN(CCCCCCCOc2ccccc2)CC1)Cc1ccccc1
Ki (Histamine H3 receptor [1]): 158 nM
Ratio Ki (Homo sapiens): 20.9
Activity [2]: inactive
Activity [3]: inactive
Activity [4]: Active
Activity [5]: Active
Activity (Rattus norvegicus [6]): inactive
Activity (Rattus norvegicus [7]): inactive
Activity (Rattus norvegicus [8]): Active
Ki (Histamine H4 receptor): 3240 nM
Ki (Histamine H3 receptor [9]): 12.6 nM
Kb (Histamine H1 receptor [10]): 200 nM

SMILES: O=C(c1ccc(OCCCc2c[nH]cn2)cc1)C1CC1
Activity (Rattus norvegicus [8]): Active

SMILES: c1ccc(OCCCCCCCN2CCN(CCCCCCCOc3ccccc3)CC2)cc1
Kb (Histamine H3 receptor [11]): 1660 nM
pA2 [13]: inactive

SMILES: N=C(N)N(CCCCN1CCN(CCCCCCCOc2ccccc2)CC1)Cc1ccc([N+](=O)[O-])cc1
Ki (Histamine H3 receptor [1]): 145 nM
Ratio Ki (Homo sapiens): 8.3
Kb (Histamine H3 receptor [14]): 3.72 nM
Activity (Rattus norvegicus [15]): 10%
Activity [2]: inactive
Activity [3]: inactive
Activity [4]: Active
Activity [5]: Active
Activity (Rattus norvegicus [6]): inactive
Activity (Rattus norvegicus [7]): inactive
Ki (Histamine H4 receptor): 1200 nM
Ki (Histamine H3 receptor [9]): 15.8 nM
Kb (Histamine H1 receptor [10]): 224 nM

SMILES: N#C/N=C(\N)N(CCCCN1CCN(CCCCCCCOc2ccccc2)CC1)Cc1ccccc1
Kb (Histamine H3 receptor [11]): 50.1 nM
Kb (Histamine H1 receptor [12]): 107 nM

SMILES: S=C(NC1CCCCC1)N1CCC(c2cnc[nH]2)CC1 [THIOPERAMIDE]
Kb (Histamine H3 receptor [11]): 1.05 nM

SMILES: N=C(NCCCCN1CCN(CCCCCCCOc2ccccc2)CC1)NCc1ccc(C(F)(F)F)cc1
Kb (Histamine H3 receptor [11]): 10.7 nM
Kb (Histamine H1 receptor [12]): 66.1 nM

SMILES: N=C(NCCCCN1CCN(CCCCCCCOc2ccccc2)CC1)NCc1ccccc1
Kb (Histamine H3 receptor [11]): 7.94 nM
Kb (Histamine H1 receptor [12]): 79.4 nM

SMILES: N=C(N)N(CCCCCCCOc1ccccc1)Cc1ccccc1
Kb (Histamine H3 receptor [11]): 1660 nM
Kb (Histamine H1 receptor [12]): 158 nM

Continued, in another order:

Kb (Histamine H1 receptor [10]): 347 nM
SMILES: N=C(N)N(CCCCN1CCN(CCCCCCCOc2ccccc2)CC1)Cc1ccc(C(F)(F)F)cc1

Kb (Histamine H3 receptor [11]): 12.6 nM
Kb (Histamine H1 receptor [12]): 64.6 nM
SMILES: N=C(N)N(CCCCN1CCC(CCCCCCCOc2ccccc2)CC1)Cc1ccc(C(F)(F)F)cc1

Ki (Histamine H3 receptor [1]): 275 nM
Kb (Histamine H3 receptor [14]): 15.8 nM
Activity [2]: inactive
Activity [3]: inactive
Activity [4]: Active
Activity [5]: Active
Ki (Histamine H4 receptor): 1070 nM
Ki (Histamine H3 receptor [9]): 25.1 nM
Kb (Histamine H1 receptor [10]): 240 nM
SMILES: N=C(N)N(CCCCN1CCN(CCCCCCCOc2ccccc2)CC1)Cc1ccc(Cl)cc1
Ratio Ki (Homo sapiens): 3.9
Activity (Rattus norvegicus [6]): inactive
Activity (Rattus norvegicus [7]): inactive
Activity (Rattus norvegicus [8]): 13.5%

Kb (Histamine H3 receptor [11]): 10.2 nM
Kb (Histamine H1 receptor [12]): 60.3 nM
SMILES: N=C(N)N(CCCCN1CCN(CCCCN(Cc2ccc(C(F)(F)F)cc2)C(=N)N)CC1)Cc1ccc(C(F)(F)F)cc1

Kb (Histamine H3 receptor [11]): 4.47 nM
Kb (Histamine H1 receptor [12]): 126 nM
SMILES: N=C(N)N(CCCCC1CCN(CCCCCCCOc2ccccc2)CC1)Cc1ccc(C(F)(F)F)cc1
